Here are results for 21 compounds from PubChem BioAssay AID2340 (Sanford-Burnham Center for Chemical Genomics, 2010).

As usually defined, the EC50 is the concentration needed to bring the measured effect to its halfway point.

The test deals with G-protein coupled receptor 35 (Homo sapiens) (UniProt Q9HC97). Description: GPR35 agonist activity of analogs, SAR follow-up, selectivity assay, imaging, U2OS, beta-arrestin-GFP, powder samples (AID 2340). To be noted: U2OS GPR35 beta-arrestin-GFP translocation imaging. The method in brief:
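Assay system: human U2OS cells stably co-expressing GPR35 and beta-arrestin-GFP / Doses: Ten-point series, 62 nM to 32 µM, duplicates / Times: compound exposure 45 min at 37 °C / Measured by: imaging of fixed, DAPI-stained arrestin-GFP cells / Replication: each dose tested in duplicate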

Activity calls are given as the source filed them.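 Rule for the calls: active = potency EC50 below 10 µM in the dose response test; inactive = the rest.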

Chain of G-protein coupled receptor 35 (Homo sapiens) (Q9HC97 whole entry, looked up): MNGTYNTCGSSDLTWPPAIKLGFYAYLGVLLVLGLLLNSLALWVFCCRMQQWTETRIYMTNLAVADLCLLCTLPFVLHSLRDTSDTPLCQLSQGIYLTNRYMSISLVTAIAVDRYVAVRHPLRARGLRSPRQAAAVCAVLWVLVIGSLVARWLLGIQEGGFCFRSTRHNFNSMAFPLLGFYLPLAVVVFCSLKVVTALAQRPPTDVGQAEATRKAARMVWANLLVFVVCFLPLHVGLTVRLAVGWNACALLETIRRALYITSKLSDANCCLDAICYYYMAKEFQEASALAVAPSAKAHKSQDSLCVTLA

As to `COc1ccc(S(=O)(=O)N2CCOCC2)cc1NC(=O)c1cc2c(s1)CCCC2`, the EC50 is > 32 µM (inactive). Take `COc1cc2c(cc1NC(=O)C(C)Sc1ccc(NC(C)=O)cc1)oc1ccccc12` (stereo unspecified): the EC50 is > 32 µM (inactive).

For `CCCN(CCC)Cc1c(C(=O)NN=C/C(C)=C\c2ccccc2)nnn1-c1nonc1N`, the EC50 was > 32 µM (inactive). For the compound `C=CCN(CC=C)S(=O)(=O)c1ccc(NC(=S)NC(=O)c2ccc(-c3ccccc3)cc2)cc1`, the EC50 was > 32 µM (inactive). For `CCCN(CCC)Cc1c(C(=O)NN=Cc2c[nH]c3ccccc23)nnn1-c1nonc1N`, the EC50 was > 32 µM (inactive).

Regarding `O=C(CSc1nc2ccccc2s1)N1c2ccccc2Sc2ccc(C(F)(F)F)cc21`, the EC50 was > 32 µM (inactive). Consider `CC(C)=CC(=O)Nc1ccc(OCc2ccccc2)cc1`, for which the EC50 is > 32 µM (inactive).

For the compound `CC(C)NS(=O)(=O)c1ccc(NC(=S)NC(=O)c2ccc(-c3ccccc3)cc2)cc1`, the EC50 was > 32 µM (inactive). As for `Cc1occc1C(=O)Nc1ccc(OCc2ccccc2)cc1`, the EC50 was > 32 µM (inactive). Consider `COc1ccc2c(c1)cc(C)c1nnc(SCC(=O)N(C)c3nc(-c4ccccc4)cs3)n12`, for which the EC50 was > 32 µM (inactive).

Take `C/C(C=NNC(=O)c1nnn(-c2nonc2N)c1CN1CCC(C)CC1)=C/c1ccccc1`: the EC50 is > 32 µM (inactive). As for `COc1cc2c(cc1NC(=O)CSc1ccccc1)oc1ccccc12`, the EC50 is > 32 µM (inactive). Consider `COc1ccc2cc(C)c3nnc(SCC(=O)Nc4nc(-c5ccc(F)cc5)cs4)n3c2c1`, for which the EC50 is > 32 µM (inactive). In the case of `COc1ccc(-c2csc(NC(=O)CSc3nnc4c(C)cc5ccccc5n34)n2)cc1`, the EC50 was > 32 µM (inactive).

For the compound `CCCN(CCC)Cc1c(C(=O)NN=C/C(C)=C\c2ccco2)nnn1-c1nonc1N`, the EC50 was > 32 µM (inactive). Consider `COc1ccccc1/C=C/C(=O)NC(=S)Nc1ccc(S(=O)(=O)N(C)c2ccccc2)cc1`, for which the EC50 is > 32 µM (inactive). `CN(C)S(=O)(=O)c1ccc(N2CCCC2)c(C(=O)N2CCN(c3ccc([N+](=O)[O-])cc3)CC2)c1`: the EC50 is > 32 µM (inactive). For the compound `O=C(CSc1nc2ccccc2s1)N1c2ccccc2Sc2ccc(Cl)cc21`, the EC50 is > 32 µM (inactive). For `Cc1cccc(N2CCN(C(=O)c3cc(S(=O)(=O)N(C)C)ccc3N3CCCC3)CC2)c1C`, the EC50 is > 32 µM (inactive). With `CC(C)Oc1ccc(S(=O)(=O)N2CCOCC2)cc1NC(=O)c1ccc(N2CCCC2=O)cc1`, the EC50 was > 32 µM (inactive). The figure for `CC(Sc1nc2cc(Cl)ccc2s1)C(=O)Nc1cccc(S(=O)(=O)N2CCOCC2)c1` (stereo unspecified) is > 32 µM (inactive).
